Laboratory results reported in ChEMBL document CHEMBL2346534, “Design, synthesis and in vitro anti-proliferative activity of 4,6-quinazolinediamines as potent EGFR-TK inhibitors” (Eur J Med Chem, 2013).

Assays:
Format in all cases: functional
[1] = test system: A549; assay: Cytotoxicity against human A549 cells assessed as cell growth at 10^-5 M after 48 hrs by SRB assay; settings: A549, 48 h, read-out: Activity
Outline: (§1)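 NCI 60 single-dose screen at 10^-5 M. Cells in RPMI 1640 with 5% FBS and 2 mM L-glutamine, preincubated 24 h at 37 °C/5% CO2. Drug from DMSO stock, then 48 h exposure. TCA fixation, SRB staining, absorbance at 515 nm. Result given as percent growth of treated cells relative to untreated control.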

[2] = test system: 786-0; assay: Cytotoxicity against human 786-0 cells assessed as cell growth at 10^-5 M after 48 hrs by SRB assay; settings: 786-0, 48 h, read-out: Activity; outline: as §1
[3] = test system: OVCAR-3; assay: Cytotoxicity against human OVCAR3 cells assessed as cell growth at 10^-5 M after 48 hrs by SRB assay; settings: OVCAR-3, 48 h, read-out: Activity
Outline: (§2)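 NCI 60-panel single-dose primary screen at 10^-5 M. Cells are grown in RPMI 1640 with 5% FBS and 2 mM L-glutamine and preincubated 24 h at 37 °C. Drug exposure is 48 h. Cells are TCA-fixed, stained with SRB and absorbance is read at 515 nm. Results are reported as percent growth of treated cells versus untreated controls, corrected using time-zero plates.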

[4] = Cytotoxicity against human EKVX cells assessed as cell growth at 10^-5 M after 48 hrs by SRB assay; settings: read-out: Activity; outline: as §1
[5] = test system: Hs-578T; assay: Cytotoxicity against human Hs578T cells assessed as cell growth at 10^-5 M after 48 hrs by SRB assay; settings: read-out: Activity; outline: as §1
[6] = test system: HOP-92; assay: Cytotoxicity against human HOP92 cells assessed as cell growth at 10^-5 M after 48 hrs by SRB assay; settings: HOP-92, 48 h, read-out: Activity; outline: as §1
[7] = test system: HL-60(TB); assay: Cytotoxicity against human HL-60(TB) cells assessed as cell growth at 10^-5 M after 48 hrs by SRB assay; settings: HL-60, 48 h, read-out: Activity
Outline: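 NCI 60-panel single-dose screen. Cells were grown in RPMI 1640 with 5% FBS and 2 mM L-glutamine, preincubated 24 h, then exposed to compound at 10^-5 M (from DMSO stock) for 48 h at 37 °C, 5% CO2. Settled suspension cells were TCA-fixed and SRB-stained, with absorbance read at 515 nm. The value is percent growth of treated versus untreated control cells.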

[8] = test system: SK-MEL-2; assay: Cytotoxicity against human SK-MEL-2 cells assessed as cell growth at 10^-5 M after 48 hrs by SRB assay; settings: SK-MEL-2, 48 h, read-out: Activity; outline: as §2
[9] = test system: MDA-MB-468; assay: Cytotoxicity against human MDA-MB-468 cells assessed as cell growth at 10^-5 M after 48 hrs by SRB assay; settings: MDA-MB-468, 48 h, read-out: Activity; outline: as §2
[10] = test system: Malme-3M; assay: Cytotoxicity against human MALME-3M cells assessed as cell growth at 10^-5 M after 48 hrs by SRB assay; settings: read-out: Activity; outline: as §1
[11] = test system: A498; assay: Cytotoxicity against human A498 cells assessed as cell growth at 10^-5 M after 48 hrs by SRB assay; settings: A498, 48 h, read-out: Activity; outline: as §1
[12] = Cytotoxicity against human NCI-ADR-RES cells assessed as cell growth at 10^-5 M after 48 hrs by SRB assay; settings: read-out: Activity; outline: as §2
[13] = test system: MOLT-4; assay: Cytotoxicity against human MOLT4 cells assessed as cell growth at 10^-5 M after 48 hrs by SRB assay; settings: MOLT-4, 48 h, read-out: Activity; outline: as §2
[14] = test system: SK-MEL-28; assay: Cytotoxicity against human SK-MEL-28 cells assessed as cell growth at 10^-5 M after 48 hrs by SRB assay; settings: SK-MEL-28, 48 h, read-out: Activity; outline: as §2
[15] = test system: TK-10; assay: Cytotoxicity against human TK10 cells assessed as cell growth at 10^-5 M after 48 hrs by SRB assay; settings: TK-10, 48 h, read-out: Activity
Outline: (§3)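 NCI primary single-dose screen at 10^-5 M. Cells grown in RPMI 1640 with 5% FBS and 2 mM L-glutamine, given 24 h before drug addition, then 48 h exposure at 37 °C, 5% CO2. Cells TCA-fixed, stained with SRB, read at 515 nm. Reported as percent growth of treated cells relative to untreated controls.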

[16] = test system: SNB-19; assay: Cytotoxicity against human SNB19 cells assessed as cell growth at 10^-5 M after 48 hrs by SRB assay; settings: SNB-19, 48 h, read-out: Activity; outline: as §2
[17] = test system: NCI-H226; assay: Cytotoxicity against human NCI-H226 cells assessed as cell growth at 10^-5 M after 48 hrs by SRB assay; settings: NCI-H226, 48 h, read-out: Activity; outline: as §2
[18] = test system: OVCAR-5; assay: Cytotoxicity against human OVCAR5 cells assessed as cell growth at 10^-5 M after 48 hrs by SRB assay; settings: OVCAR-5, 48 h, read-out: Activity; outline: as §2
[19] = test system: SW-620; assay: Cytotoxicity against human SW620 cells assessed as cell growth at 10^-5 M after 48 hrs by SRB assay; settings: SW-620, 48 h, read-out: Activity; outline: as §3
[20] = test system: U-251; assay: Cytotoxicity against human U251 cells assessed as cell growth at 10^-5 M after 48 hrs by SRB assay; settings: U-251, 48 h, read-out: Activity; outline: as §3
[21] = test system: MDA-MB-231; assay: Cytotoxicity against human MDA-MB-231 cells assessed as cell growth at 10^-5 M after 48 hrs by SRB assay; settings: MDA-MB-231, 48 h, read-out: Activity; outline: as §1
[22] = test system: OVCAR-4; assay: Cytotoxicity against human OVCAR4 cells assessed as cell growth at 10^-5 M after 48 hrs by SRB assay; settings: OVCAR-4, 48 h, read-out: Activity; outline: as §2
[23] = test system: HCC 2998; assay: Cytotoxicity against human HCC2998 cells assessed as cell growth at 10^-5 M after 48 hrs by SRB assay; settings: HCC 2998, 48 h, read-out: Activity; outline: as §1
[24] = test system: HCT-15; assay: Cytotoxicity against human HCT15 cells assessed as cell growth at 10^-5 M after 48 hrs by SRB assay; settings: HCT-15, 48 h, read-out: Activity; outline: as §1
[25] = test system: ACHN; assay: Cytotoxicity against human ACHN cells assessed as cell growth at 10^-5 M after 48 hrs by SRB assay; settings: read-out: Activity; outline: as §1
[26] = test system: SK-MEL-5; assay: Cytotoxicity against human SK-MEL-5 cells assessed as cell growth at 10^-5 M after 48 hrs by SRB assay; settings: SK-MEL-5, 48 h, read-out: Activity; outline: as §2
[27] = test system: LOX IMVI; assay: Cytotoxicity against human LOXIMVI cells assessed as cell growth at 10^-5 M after 48 hrs by SRB assay; settings: read-out: Activity; outline: as §1
[28] = test system: UO-31; assay: Cytotoxicity against human UO31 cells assessed as cell growth at 10^-5 M after 48 hrs by SRB assay; settings: UO-31, 48 h, read-out: Activity; outline: as §3

C#Cc1cccc(Nc2ncnc3ccc(N/C=C(\C#N)C(=O)OCC)cc23)c1
growth at 10 µM [1]: 85.1%
growth at 10 µM [2]: 91.7%
growth at 10 µM [3]: 78.7%
growth at 10 µM [4]: 31.9%
growth at 10 µM [5]: 103%
growth at 10 µM [6]: 90.3%
growth at 10 µM [7]: 97.5%
growth at 10 µM [8]: 123%
growth at 10 µM [9]: 40.4%
growth at 10 µM [10]: 119%
growth at 10 µM [11]: 82.5%
growth at 10 µM [12]: 100%
growth at 10 µM [13]: 87.5%
growth at 10 µM [14]: 103%
growth at 10 µM [15]: 65.5%
growth at 10 µM [16]: 85.1%
growth at 10 µM [17]: 89.8%
growth at 10 µM [18]: 89.5%
growth at 10 µM [19]: 105%
growth at 10 µM [20]: 85.4%
growth at 10 µM [21]: 97.2%
growth at 10 µM [22]: 94%
growth at 10 µM [23]: 102%
growth at 10 µM [24]: 94.2%
growth at 10 µM [25]: 63.1%
growth at 10 µM [26]: 89.4%
growth at 10 µM [27]: 103%
growth at 10 µM [28]: 58.6%
